Data from ChEMBL document CHEMBL1148280, “Design, synthesis, structural studies, biological evaluation, and computational simulations of novel potent AT(1) angiotensin II receptor antagonists based on the 4-phenylquinoline structure” (J Med Chem, 2004).

Legend:
[1] = molecular target: T1, Type-1 angiotensin II receptor B (Rattus norvegicus, UniProt P29089); assay: Binding affinity for rat angiotensin II receptor, type 1
T1 sequence (P29089 whole entry): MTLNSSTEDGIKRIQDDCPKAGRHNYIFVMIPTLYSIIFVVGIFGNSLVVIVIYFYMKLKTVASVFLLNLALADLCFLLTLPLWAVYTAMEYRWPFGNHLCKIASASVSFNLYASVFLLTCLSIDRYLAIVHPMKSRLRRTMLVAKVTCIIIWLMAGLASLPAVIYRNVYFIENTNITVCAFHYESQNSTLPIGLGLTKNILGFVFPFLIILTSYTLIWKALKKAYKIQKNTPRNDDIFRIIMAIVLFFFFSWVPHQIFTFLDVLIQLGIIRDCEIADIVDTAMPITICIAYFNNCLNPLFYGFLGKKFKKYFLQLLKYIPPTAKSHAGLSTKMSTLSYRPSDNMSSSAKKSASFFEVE

Oryctolagus cuniculus [2] = organism: Oryctolagus cuniculus; assay: Inhibition of angiotensin II induced contraction in rabbit aortic strips after 60 minutes contact with the compound; type: functional; conditions: Aorta, 1 h
Summary of the method: (§1)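 Rabbit aortic strips under 2 g resting tension, isometric recording, equilibrated 1 h. A cumulative Ang II concentration–response curve was run first, then a 30 min washout. Antagonist or vehicle was added at several concentrations before a submaximal (70–80%) Ang II challenge; contact time differed by line. Percent inhibition was regressed to give IC50 with P = 0.05 fiducial limits.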

Oryctolagus cuniculus [3] = organism: Oryctolagus cuniculus; assay: Inhibition of angiotensin II induced contraction in rabbit aortic strips after 120 minutes contact with the compound; type: functional; conditions: Aorta, 2 h; summary of the method: as §1

SMILES: CCc1nc2c(C)cc(C)nc2n1Cc1ccc(-c2c(C(=O)O)c(N)nc3ccccc23)cc1
- IC50 [1]: 0.013 µM

SMILES: CCCc1nc2c(C)ccnc2n1Cc1ccc(-c2cccnc2-c2nn[nH]n2)cc1
- IC50 [1]: 0.06 µM

SMILES: CCc1nc2c(C)cc(C)nc2n1Cc1ccc(-c2c(C(=O)O)cnc3ccccc23)cc1
- IC50 [1]: 0.017 µM

SMILES: CCCCC(=O)N(Cc1ccc(-c2ccccc2-c2nnn[nH]2)cc1)[C@H](C(=O)O)C(C)C
- IC50 [1]: 0.0019 µM

SMILES: CCCCc1nc2c(C)cc(C)nc2n1Cc1ccc(-c2c(C(=O)O)c(N)nc3ccccc23)cc1
- IC50 [1]: 0.013 µM

SMILES: CCc1nc2c(C)cc(C)nc2n1Cc1ccc(-c2c(CC(=O)O)cnc3ccccc23)cc1
- IC50 [1]: 0.576 µM

SMILES: CCc1nc2c(C)cc(C)nc2n1Cc1ccc(-c2c(C(=O)O)c(N(C)C)nc3ccccc23)cc1
- IC50 [1]: 0.029 µM

SMILES: CCc1nc2c(C)cc(C)nc2n1Cc1ccc(-c2ncccc2C(=O)O)cc1
- IC50 [1]: 0.819 µM

SMILES: CCc1nc2c(C)cc(C)nc2n1Cc1ccc(-c2ncccc2-c2nn[nH]n2)cc1
- IC50 [1]: 0.018 µM

SMILES: CCCc1nc2c(C)cc(C)nc2n1Cc1ccc(-c2ccccc2-c2nn[nH]n2)cc1
- IC50 [1]: 0.0008 µM

SMILES: CCc1nc2c(C)cc(C)nc2n1Cc1ccc(-c2c(-c3nnn[nH]3)cnc3ccccc23)cc1
- IC50 (Oryctolagus cuniculus [2]): 0.004 µM
- IC50 [1]: 0.0069 µM
- IC50 (Oryctolagus cuniculus [3]): 0.002 µM

SMILES: CCCCc1nc(Cl)c(CO)n1Cc1ccc(-c2ccccc2-c2nnn[nH]2)cc1 [LOSARTAN]
- IC50 (Oryctolagus cuniculus [2]): 0.0099 µM

SMILES: CCCc1nc2c(C)cc(C)nc2n1Cc1ccc(-c2c(-c3nn[nH]n3)cnc3ccccc23)cc1
- IC50 [1]: 0.012 µM

SMILES: CCCN(CCC)c1nc2ccccc2c(-c2ccc(Cn3c(CC)nc4c(C)cc(C)nc43)cc2)c1C(=O)O
- IC50 [1]: 0.492 µM

SMILES: CCCc1nc2c(C)cc(C)nc2n1Cc1ccc(-c2c(C(=O)O)c(O)nc3ccccc23)cc1
- IC50 [1]: 0.261 µM

SMILES: CCc1nc2c(C)cc(C)nc2n1Cc1ccc(-c2c(C(=O)O)c(OC)nc3ccccc23)cc1
- IC50 [1]: 0.074 µM

SMILES: CCCc1nc2c(C)cc(C)nc2n1Cc1ccc(-c2c(C(=O)O)c(N)nc3ccccc23)cc1
- IC50 (Oryctolagus cuniculus [2]): 0.0033 µM
- IC50 [1]: 0.0042 µM

SMILES: CCc1nc2c(C)cc(C)nc2n1Cc1ccc(-c2c(C(=O)O)c(NC)nc3ccccc23)cc1
- IC50 [1]: 0.013 µM

SMILES: CCCc1nc2c(C)cc(C)nc2n1Cc1ccc(-c2c(C(=O)O)c(Cl)nc3ccccc23)cc1
- IC50 [1]: 0.0077 µM

SMILES: CCc1nc2c(C)cc(C)nc2n1Cc1ccc(-c2c(C(=O)O)c(=O)n(C)c3ccccc23)cc1
- IC50 [1]: 0.326 µM
- IC50 (Oryctolagus cuniculus [3]): 0.17 µM

SMILES: CCCc1nc2c(C)cc(C)nc2n1Cc1ccc(-c2c(C(=O)NS(=O)(=O)c3ccc([N+](=O)[O-])cc3)cnc3ccccc23)cc1
- IC50 [1]: 0.106 µM

SMILES: CCCc1nc2c(C)ccnc2n1Cc1ccc(-c2ccccc2-c2nn[nH]n2)cc1
- IC50 [1]: 0.001 µM

SMILES: CCCCc1nc(CCCC)n(Cc2ccc(-c3cccnc3-c3nnn[nH]3)cc2)n1
- IC50 [1]: 0.11 µM

SMILES: CCCNc1nc2ccccc2c(-c2ccc(Cn3c(CC)nc4c(C)cc(C)nc43)cc2)c1C(=O)O
- IC50 [1]: 0.066 µM

SMILES: CCc1nc2c(C)cc(C)nc2n1Cc1ccc(-c2c(C(=O)O)ccc3ccccc23)cc1
- IC50 [1]: 0.033 µM

SMILES: CCCc1nc2c(C)cc(C)nc2n1Cc1ccc(-c2c(C(=O)O)c(C)nc3ccccc23)cc1
- IC50 (Oryctolagus cuniculus [2]): 0.013 µM
- IC50 [1]: 0.009 µM

SMILES: CCCCc1nc(CCCC)n(Cc2ccc(-c3ccncc3-c3nnn[nH]3)cc2)n1
- IC50 [1]: 0.25 µM

SMILES: CCCCc1nc(CCCC)n(Cc2ccc(-c3ncccc3-c3nnn[nH]3)cc2)n1
- IC50 [1]: 0.098 µM

SMILES: CCCCc1nc2c(C)cc(C)nc2n1Cc1ccc(-c2c(C(=O)O)cnc3ccccc23)cc1
- IC50 [1]: 0.041 µM

SMILES: CCc1nc2c(C)cc(C)nc2n1Cc1ccc(-c2c(CC(=O)O)c(Cl)nc3ccccc23)cc1
- IC50 [1]: 0.215 µM

SMILES: CCc1nc2c(C)cc(C)nc2n1Cc1ccc(-c2ccccc2-c2nnn[nH]2)cc1 [L-158809]
- IC50 [1]: 0.0004 µM

SMILES: CCc1nc2c(C)cc(C)nc2n1Cc1ccc(-c2c(C(=O)O)c3nnnn3c3ccccc23)cc1
- IC50 [1]: 0.052 µM

SMILES: CCCCc1nc(CCCC)n(Cc2ccc(-c3cnccc3-c3nnn[nH]3)cc2)n1
- IC50 [1]: 0.15 µM

SMILES: CCCc1nc2c(C)ccnc2n1Cc1ccc(-c2ccncc2-c2nnn[nH]2)cc1
- IC50 [1]: 0.004 µM

SMILES: CCCCc1nc(CCCC)n(Cc2ccc(-c3ccccc3-c3nnn[nH]3)cc2)n1
- IC50 [1]: 0.0056 µM
